In ChEMBL document CHEMBL2203123, “Synthesis and biological evaluation of some hydrazone derivatives as new anticandidal and anticancer agents” (Eur J Med Chem, 2012):
In brackets after ≈: the same amount, converted by molar mass.

Legend:
Salmonella typhimurium [1] = experiment: Genotoxicity against Salmonella typhimurium TA98 assessed as fold increase in revertants at 0.625 mg/ml after 90 mins by Ames MPF test in presence of S9 fraction relative to baseline; format: toxicity, organism-based; conditions: salmonella enterica subsp. enterica serovar typhimurium, s9, 1.5 h
Method in brief: (§1)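 Ames MPF fluctuation test, TA98 and TA100: overnight cultures reincubated 90 min, then exposed 90 min at 37 °C to compounds at 0.156-5 mg/mL (in DMSO) with or without 4.5% v/v S9; indicator medium added, 48 wells per sample scored yellow after 48 h, triplicate. Fold over baseline = mean positive wells / (mean of DMSO control + 1 SD).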

Salmonella typhimurium [2] = experiment: Genotoxicity against Salmonella typhimurium TA98 assessed as fold increase in revertants at 1.25 mg/ml after 90 mins by Ames MPF test in presence of S9 fraction relative to baseline; format: toxicity, organism-based; conditions: salmonella enterica subsp. enterica serovar typhimurium, s9, 1.5 h; method in brief: as §1
Salmonella typhimurium [3] = experiment: Genotoxicity against Salmonella typhimurium TA98 assessed as fold increase in revertants at 2.5 mg/ml after 90 mins by Ames MPF test in presence of S9 fraction relative to baseline; format: toxicity, organism-based; conditions: salmonella enterica subsp. enterica serovar typhimurium, s9, 1.5 h; method in brief: as §1
Salmonella typhimurium [4] = experiment: Genotoxicity against Salmonella typhimurium TA98 assessed as fold increase in revertants at 5 mg/ml after 90 mins by Ames MPF test in presence of S9 fraction relative to baseline; format: toxicity, organism-based; conditions: salmonella enterica subsp. enterica serovar typhimurium, s9, 1.5 h; method in brief: as §1
Salmonella typhimurium [5] = experiment: Genotoxicity against Salmonella typhimurium TA98 assessed as fold increase in revertants at 0.156 mg/ml after 90 mins by Ames MPF test in absence of S9 fraction relative to baseline; format: toxicity, organism-based; conditions: salmonella enterica subsp. enterica serovar typhimurium, 1.5 h; method in brief: as §1
Salmonella typhimurium [6] = experiment: Genotoxicity against Salmonella typhimurium TA98 assessed as fold increase in revertants at 0.3125 mg/ml after 90 mins by Ames MPF test in absence of S9 fraction relative to baseline; format: toxicity, organism-based; conditions: salmonella enterica subsp. enterica serovar typhimurium, 1.5 h; method in brief: as §1
Salmonella typhimurium [7] = experiment: Genotoxicity against Salmonella typhimurium TA98 assessed as fold increase in revertants at 2.5 mg/ml after 90 mins by Ames MPF test in absence of S9 fraction relative to baseline; format: toxicity, organism-based; conditions: salmonella enterica subsp. enterica serovar typhimurium, 1.5 h; method in brief: as §1
Salmonella typhimurium [8] = experiment: Genotoxicity against Salmonella typhimurium TA98 assessed as fold increase in revertants at 5 mg/ml after 90 mins by Ames MPF test in absence of S9 fraction relative to baseline; format: toxicity, organism-based; conditions: salmonella enterica subsp. enterica serovar typhimurium, 1.5 h; method in brief: as §1
Salmonella typhimurium [9] = experiment: Genotoxicity against Salmonella typhimurium TA100 assessed as fold increase in revertants at 0.625 mg/ml after 90 mins by Ames MPF test in presence of S9 fraction relative to baseline; format: toxicity, organism-based; conditions: salmonella enterica subsp. enterica serovar typhimurium, s9, 1.5 h; method in brief: as §1
Salmonella typhimurium [10] = experiment: Genotoxicity against Salmonella typhimurium TA100 assessed as fold increase in revertants at 2.5 mg/ml after 90 mins by Ames MPF test in presence of S9 fraction relative to baseline; format: toxicity, organism-based; conditions: salmonella enterica subsp. enterica serovar typhimurium, s9, 1.5 h; method in brief: as §1
Salmonella typhimurium [11] = experiment: Genotoxicity against Salmonella typhimurium TA100 assessed as fold increase in revertants at 5 mg/ml after 90 mins by Ames MPF test in presence of S9 fraction relative to baseline; format: toxicity, organism-based; conditions: salmonella enterica subsp. enterica serovar typhimurium, s9, 1.5 h; method in brief: as §1
Salmonella typhimurium [12] = experiment: Genotoxicity against Salmonella typhimurium TA100 assessed as fold increase in revertants at 0.156 mg/ml after 90 mins by Ames MPF test in absence of S9 fraction relative to baseline; format: toxicity, organism-based; conditions: salmonella enterica subsp. enterica serovar typhimurium, 1.5 h; method in brief: as §1
Salmonella typhimurium [13] = experiment: Genotoxicity against Salmonella typhimurium TA100 assessed as fold increase in revertants at 0.625 mg/ml after 90 mins by Ames MPF test in absence of S9 fraction relative to baseline; format: toxicity, organism-based; conditions: salmonella enterica subsp. enterica serovar typhimurium, 1.5 h; method in brief: as §1
Salmonella typhimurium [14] = experiment: Genotoxicity against Salmonella typhimurium TA100 assessed as fold increase in revertants at 1.25 mg/ml after 90 mins by Ames MPF test in absence of S9 fraction relative to baseline; format: toxicity, organism-based; conditions: salmonella enterica subsp. enterica serovar typhimurium, 1.5 h; method in brief: as §1
Salmonella typhimurium [15] = experiment: Genotoxicity against Salmonella typhimurium TA100 assessed as fold increase in revertants at 5 mg/ml after 90 mins by Ames MPF test in absence of S9 fraction relative to baseline; format: toxicity, organism-based; conditions: salmonella enterica subsp. enterica serovar typhimurium, 1.5 h; method in brief: as §1
Nakaseomyces glabratus = experiment: Antifungal activity against Candida glabrata Osmangazi University clinical isolate after 24 hrs by microdilution susceptibility assay; format: functional
Method in brief: (§2)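 Broth microdilution in Mueller Hinton Broth, compounds from DMSO stocks diluted serially; inocula standardized to 10^6 CFU/mL (McFarland 0.5) from overnight MHB cultures. Plates held 37 °C for 24 h; MIC taken as first well without turbidity, aided by 1% tetrazolium violet added for 3 h at 37 °C. Ketoconazole reference.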

Cyberlindnera jadinii = experiment: Antifungal activity against Candida utilis NRRL Y-900 after 24 hrs by microdilution susceptibility assay; format: functional; conditions: Williopsis jadinii, NRRL Y-900, 24 h; method in brief: as §2
Salmonella typhimurium [16] = experiment: Genotoxicity against Salmonella typhimurium TA1535/pSK1002 assessed as growth factor ratio at 5 mg/ml by umuC assay in presence of S9 fraction; format: toxicity, organism-based; conditions: salmonella enterica subsp. enterica serovar typhimurium
Method in brief: (§3)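 umuC Easy CS: TA1535/pSK1002 grown overnight in ampicillin TG medium at 37 °C, then exposed 2 h at 37 °C to compounds at 5, 2.5, 1.25, 0.63 mg/mL with or without S9. Diluted into fresh medium for 2 h growth (OD600), then β-galactosidase with ONPG 30 min at 28 °C, OD420. Positive controls 2-aminoanthracene (+S9), […] (−S9).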

Salmonella typhimurium [17] = experiment: Genotoxicity against Salmonella typhimurium TA1535/pSK1002 assessed as growth factor ratio at 0.63 mg/ml by umuC assay in presence of S9 fraction; format: toxicity, organism-based; conditions: salmonella enterica subsp. enterica serovar typhimurium; method in brief: as §3
Salmonella typhimurium [18] = experiment: Genotoxicity against Salmonella typhimurium TA1535/pSK1002 assessed as growth factor ratio at 5 mg/ml by umuC assay in absence of S9 fraction; format: toxicity, organism-based; conditions: salmonella enterica subsp. enterica serovar typhimurium; method in brief: as §3
Salmonella typhimurium [19] = experiment: Genotoxicity against Salmonella typhimurium TA1535/pSK1002 assessed as growth factor ratio at 2.5 mg/ml by umuC assay in absence of S9 fraction; format: toxicity, organism-based; conditions: salmonella enterica subsp. enterica serovar typhimurium; method in brief: as §3
Salmonella typhimurium [20] = experiment: Genotoxicity against Salmonella typhimurium TA1535/pSK1002 assessed as growth factor ratio at 0.63 mg/ml by umuC assay in absence of S9 fraction; format: toxicity, organism-based; conditions: salmonella enterica subsp. enterica serovar typhimurium; method in brief: as §3
[21] = Genotoxicity against Salmonella typhimurium TA1535/pSK1002 assessed as induction ratio at 5 mg/ml by umuC assay in presence of S9 fraction; format: toxicity, organism-based; conditions: salmonella enterica subsp. enterica serovar typhimurium, Salmonella typhimurium TA1535/pSK1002 with S9 fraction; method in brief: as §3
Salmonella typhimurium [22] = experiment: Genotoxicity against Salmonella typhimurium TA1535/pSK1002 assessed as induction ratio at 2.5 mg/ml by umuC assay in presence of S9 fraction; format: toxicity, organism-based; conditions: salmonella enterica subsp. enterica serovar typhimurium; method in brief: as §3
[23] = Genotoxicity against Salmonella typhimurium TA1535/pSK1002 assessed as induction ratio at 1.25 mg/ml by umuC assay in presence of S9 fraction; format: toxicity, organism-based; conditions: salmonella enterica subsp. enterica serovar typhimurium, Salmonella typhimurium TA1535/pSK1002 with S9 fraction; method in brief: as §3
[24] = Genotoxicity against Salmonella typhimurium TA1535/pSK1002 assessed as induction ratio at 0.63 mg/ml by umuC assay in presence of S9 fraction; format: toxicity, organism-based; conditions: salmonella enterica subsp. enterica serovar typhimurium, Salmonella typhimurium TA1535/pSK1002 with S9 fraction; method in brief: as §3
[25] = Genotoxicity against Salmonella typhimurium TA1535/pSK1002 assessed as induction ratio at 5 mg/ml by umuC assay in absence of S9 fraction; format: toxicity, organism-based; conditions: salmonella enterica subsp. enterica serovar typhimurium, Salmonella typhimurium TA1535/pSK1002 without S9 fraction; method in brief: as §3
[26] = Genotoxicity against Salmonella typhimurium TA1535/pSK1002 assessed as induction ratio at 2.5 mg/ml by umuC assay in absence of S9 fraction; format: toxicity, organism-based; conditions: salmonella enterica subsp. enterica serovar typhimurium, Salmonella typhimurium TA1535/pSK1002 without S9 fraction; method in brief: as §3
Salmonella typhimurium [27] = experiment: Genotoxicity against Salmonella typhimurium TA1535/pSK1002 assessed as induction ratio at 0.63 mg/ml by umuC assay in absence of S9 fraction; format: toxicity, organism-based; conditions: salmonella enterica subsp. enterica serovar typhimurium; method in brief: as §3

Structure (SMILES)	fold change (FC) (Salmonella typhimurium [1])	fold change (FC) (Salmonella typhimurium [2])	fold change (FC) (Salmonella typhimurium [3])	fold change (FC) (Salmonella typhimurium [4])	fold change (FC) (Salmonella typhimurium [5])	fold change (FC) (Salmonella typhimurium [6])	fold change (FC) (Salmonella typhimurium [7])	fold change (FC) (Salmonella typhimurium [8])	fold change (FC) (Salmonella typhimurium [9])	fold change (FC) (Salmonella typhimurium [10])	fold change (FC) (Salmonella typhimurium [11])	fold change (FC) (Salmonella typhimurium [12])	fold change (FC) (Salmonella typhimurium [13])	fold change (FC) (Salmonella typhimurium [14])	fold change (FC) (Salmonella typhimurium [15])	MIC (Nakaseomyces glabratus) [µg/mL]	MIC (Cyberlindnera jadinii) [µg/mL]	Ratio (Salmonella typhimurium [16])	Ratio (Salmonella typhimurium [17])	Ratio (Salmonella typhimurium [18])	other results
CN(C)c1ccc(/C=N/NC(=O)CSc2nnnn2C)cc1	1	0.86	1.14	0.86	0.32	1.27	0	0	0.18	0.15	0.26	1.9	1.38	1	0.81	500 (≈ 1570 µM)	125 (≈ 391 µM)	2.82	1.268	2.781	Ratio (Salmonella typhimurium [19]): 1.743; Ratio (Salmonella typhimurium [20]): 0.962; fold induction at 5 mg/ml [21]: 0.379; Ratio (Salmonella typhimurium [22]): 0.598; fold induction at 1.25 mg/ml [23]: 0.67; fold induction at 0.63 mg/ml [24]: 0.704; fold induction at 5 mg/ml [25]: 0.565; fold induction at 2.5 mg/ml [26]: 0.88; Ratio (Salmonella typhimurium [27]): 1.36
Cn1nnnc1SCC(=O)N/N=C/c1ccc(O)cc1	0.32	0.63	0.53	0.63	0.52	0.13	0.13	0.26	0.7	0.63	0.82	0.66	0.66	0.91	0	1000 (≈ 3420 µM)	500 (≈ 1710 µM)	2.139	1.13	2.049	Ratio (Salmonella typhimurium [19]): 1.397; Ratio (Salmonella typhimurium [20]): 1.009; fold induction at 5 mg/ml [21]: 0.419; Ratio (Salmonella typhimurium [22]): 0.657; fold induction at 1.25 mg/ml [23]: 0.699; fold induction at 0.63 mg/ml [24]: 0.797; fold induction at 5 mg/ml [25]: 0.661; fold induction at 2.5 mg/ml [26]: 0.979; Ratio (Salmonella typhimurium [27]): 1.181
